# Data published in ChEMBL document CHEMBL4689842, “EUbOPEN Chemogenomics Library wave 1” (2021).
# Key:
# U2OS = assay: Multiplex assay against U2OS; type: toxicity, cell-based; conditions: human
# Procedure, shortened: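 Live cells were stained at seeding with Hoechst33342, BioTracker Green Microtubule Cytoskeleton Dye, MitoTracker Red and Annexin V Alexa Fluor 680. Following compound addition, they were imaged on a CQ1 microscope at 37°C and 5% CO2 and gated by CellPathfinder machine learning into Hoechst high-intensity objects or normal cells, with normal cells split into healthy, pyknosed or fragmented nuclei and pyknosed cells into mitotic or apoptotic. Tubulin, mitochondrial-mass and membrane-permeability phenotypes are per cents of healthy-nucleus cells.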
# Fibroblast = assay: Incucyte cell viability with human fibroblast; type: toxicity, cell-based; conditions: 10 µM, compound concentration 10 uM; further: filed as whole numbers so only -1 and 0 and 1 occur
# [1] = 12 h, 1 µM, compound concentration 1 uM, replicate 1
# [2] = 12 h, 1 µM, compound concentration 1 uM, replicate 2
# [3] = 12 h, 10 µM, compound concentration 10 uM, replicate 1
# [4] = 12 h, 10 µM, compound concentration 10 uM, replicate 2
# [5] = 24 h, 1 µM, compound concentration 1 uM, replicate 1
# [6] = 24 h, 1 µM, compound concentration 1 uM, replicate 2
# [7] = 24 h, 10 µM, compound concentration 10 uM, replicate 1
# [8] = 24 h, 10 µM, compound concentration 10 uM, replicate 2
# [9] = 6 h, replicate number 1, timepoint 6 hours
# [10] = 12 h, replicate number 1, timepoint 12 hours
# [11] = 18 h, replicate number 1, timepoint 18 hours
# [12] = 24 h, replicate number 1, timepoint 24 hours
smiles,measurement,setting,value
CC(C)(C)c1cnc(CSc2cnc(NC(=O)C3CCNCC3)s2)o1 [BMS-387032],Population Apoptotic (%),U2OS; [1],26%
same,Population Fragmented Nuclei (%),U2OS; [1],13%
same,Population Healthy Nuclei (%),U2OS; [1],69%
same,Population Hoechst High Intensity Objects (%),U2OS; [1],4%
same,Population Membrane Permeable-Phenotype (%),U2OS; [1],15%
same,Population Mitochondria Different-Phenotype (%),U2OS; [1],17%
same,Population Mitotic Cells (%),U2OS; [1],73%
same,Population Normal (%),U2OS; [1],95%
same,Population Pyknosed Nuclei (%),U2OS; [1],16%
same,Population Tubulin-Different-Phenotype (%),U2OS; [1],39%
same,Total Cell Count,U2OS; [1],140
same,Population Apoptotic (%),U2OS; [2],14%
same,Population Fragmented Nuclei (%),U2OS; [2],11%
same,Population Healthy Nuclei (%),U2OS; [2],80%
same,Population Hoechst High Intensity Objects (%),U2OS; [2],15%
same,Population Membrane Permeable-Phenotype (%),U2OS; [2],21%
same,Population Mitochondria Different-Phenotype (%),U2OS; [2],31%
same,Population Mitotic Cells (%),U2OS; [2],85%
same,Population Normal (%),U2OS; [2],84%
same,Population Pyknosed Nuclei (%),U2OS; [2],7%
same,Population Tubulin-Different-Phenotype (%),U2OS; [2],37%
same,Total Cell Count,U2OS; [2],143
same,Population Apoptotic (%),U2OS; [3],40%
same,Population Fragmented Nuclei (%),U2OS; [3],18%
same,Population Healthy Nuclei (%),U2OS; [3],61%
same,Population Hoechst High Intensity Objects (%),U2OS; [3],3%
same,Population Membrane Permeable-Phenotype (%),U2OS; [3],22%
same,Population Mitochondria Different-Phenotype (%),U2OS; [3],26%
same,Population Mitotic Cells (%),U2OS; [3],60%
same,Population Normal (%),U2OS; [3],96%
same,Population Pyknosed Nuclei (%),U2OS; [3],19%
same,Population Tubulin-Different-Phenotype (%),U2OS; [3],31%
same,Total Cell Count,U2OS; [3],144
same,Population Apoptotic (%),U2OS; [4],18%
same,Population Fragmented Nuclei (%),U2OS; [4],19%
same,Population Healthy Nuclei (%),U2OS; [4],63%
same,Population Hoechst High Intensity Objects (%),U2OS; [4],13%
same,Population Membrane Permeable-Phenotype (%),U2OS; [4],10%
same,Population Mitochondria Different-Phenotype (%),U2OS; [4],47%
same,Population Mitotic Cells (%),U2OS; [4],81%
same,Population Normal (%),U2OS; [4],86%
same,Population Pyknosed Nuclei (%),U2OS; [4],17%
same,Population Tubulin-Different-Phenotype (%),U2OS; [4],25%
same,Total Cell Count,U2OS; [4],109
same,Population Apoptotic (%),U2OS; [5],82%
same,Population Fragmented Nuclei (%),U2OS; [5],13%
same,Population Healthy Nuclei (%),U2OS; [5],75%
same,Population Hoechst High Intensity Objects (%),U2OS; [5],5%
same,Population Membrane Permeable-Phenotype (%),U2OS; [5],23%
same,Population Mitochondria Different-Phenotype (%),U2OS; [5],34%
same,Population Mitotic Cells (%),U2OS; [5],17%
same,Population Normal (%),U2OS; [5],94%
same,Population Pyknosed Nuclei (%),U2OS; [5],10%
same,Population Tubulin-Different-Phenotype (%),U2OS; [5],38%
same,Total Cell Count,U2OS; [5],200
same,Population Apoptotic (%),U2OS; [6],55%
same,Population Fragmented Nuclei (%),U2OS; [6],11%
same,Population Healthy Nuclei (%),U2OS; [6],80%
same,Population Hoechst High Intensity Objects (%),U2OS; [6],8%
same,Population Membrane Permeable-Phenotype (%),U2OS; [6],22%
same,Population Mitochondria Different-Phenotype (%),U2OS; [6],36%
same,Population Mitotic Cells (%),U2OS; [6],44%
same,Population Normal (%),U2OS; [6],91%
same,Population Pyknosed Nuclei (%),U2OS; [6],8%
same,Population Tubulin-Different-Phenotype (%),U2OS; [6],36%
same,Total Cell Count,U2OS; [6],166
same,Population Apoptotic (%),U2OS; [7],64%
same,Population Fragmented Nuclei (%),U2OS; [7],22%
same,Population Healthy Nuclei (%),U2OS; [7],45%
same,Population Hoechst High Intensity Objects (%),U2OS; [7],9%
same,Population Membrane Permeable-Phenotype (%),U2OS; [7],29%
same,Population Mitochondria Different-Phenotype (%),U2OS; [7],43%
same,Population Mitotic Cells (%),U2OS; [7],35%
same,Population Normal (%),U2OS; [7],90%
same,Population Pyknosed Nuclei (%),U2OS; [7],32%
same,Population Tubulin-Different-Phenotype (%),U2OS; [7],41%
same,Total Cell Count,U2OS; [7],174
same,Population Apoptotic (%),U2OS; [8],78%
same,Population Fragmented Nuclei (%),U2OS; [8],12%
same,Population Healthy Nuclei (%),U2OS; [8],52%
same,Population Hoechst High Intensity Objects (%),U2OS; [8],17%
same,Population Membrane Permeable-Phenotype (%),U2OS; [8],24%
same,Population Mitochondria Different-Phenotype (%),U2OS; [8],41%
same,Population Mitotic Cells (%),U2OS; [8],21%
same,Population Normal (%),U2OS; [8],82%
same,Population Pyknosed Nuclei (%),U2OS; [8],34%
same,Population Tubulin-Different-Phenotype (%),U2OS; [8],27%
same,Total Cell Count,U2OS; [8],118
same,Growth Rate,"Fibroblast; 0 h, replicate number 1, timepoint 0 hours",0
same,Growth Rate,Fibroblast; [9],0
same,Growth Rate,Fibroblast; [10],0
same,Growth Rate,Fibroblast; [11],0
same,Growth Rate,Fibroblast; [12],0
c1ccc2oc(-c3csc(C4CCN(Cc5nc6ncccc6[nH]5)CC4)n3)cc2c1,Population Apoptotic (%),U2OS; [1],8%
same,Population Fragmented Nuclei (%),U2OS; [1],2%
same,Population Healthy Nuclei (%),U2OS; [1],90%
same,Population Hoechst High Intensity Objects (%),U2OS; [1],3%
same,Population Membrane Permeable-Phenotype (%),U2OS; [1],12%
same,Population Mitochondria Different-Phenotype (%),U2OS; [1],15%
same,Population Mitotic Cells (%),U2OS; [1],91%
same,Population Normal (%),U2OS; [1],96%
same,Population Pyknosed Nuclei (%),U2OS; [1],6%
same,Population Tubulin-Different-Phenotype (%),U2OS; [1],10%
same,Total Cell Count,U2OS; [1],182
same,Population Apoptotic (%),U2OS; [2],25%
same,Population Fragmented Nuclei (%),U2OS; [2],8%
same,Population Healthy Nuclei (%),U2OS; [2],85%
same,Population Hoechst High Intensity Objects (%),U2OS; [2],7%
same,Population Membrane Permeable-Phenotype (%),U2OS; [2],8%
same,Population Mitochondria Different-Phenotype (%),U2OS; [2],27%
same,Population Mitotic Cells (%),U2OS; [2],75%
same,Population Normal (%),U2OS; [2],92%
same,Population Tubulin-Different-Phenotype (%),U2OS; [2],15%
same,Total Cell Count,U2OS; [2],141
same,Population Apoptotic (%),U2OS; [3],42%
same,Population Fragmented Nuclei (%),U2OS; [3],4%
same,Population Healthy Nuclei (%),U2OS; [3],91%
same,Population Hoechst High Intensity Objects (%),U2OS; [3],3%
same,Population Membrane Permeable-Phenotype (%),U2OS; [3],9%
same,Population Mitochondria Different-Phenotype (%),U2OS; [3],25%
same,Population Mitotic Cells (%),U2OS; [3],57%
same,Population Normal (%),U2OS; [3],96%
same,Population Pyknosed Nuclei (%),U2OS; [3],3%
same,Population Tubulin-Different-Phenotype (%),U2OS; [3],29%
same,Total Cell Count,U2OS; [3],205
same,Population Apoptotic (%),U2OS; [4],25%
same,Population Fragmented Nuclei (%),U2OS; [4],7%
same,Population Healthy Nuclei (%),U2OS; [4],88%
same,Population Hoechst High Intensity Objects (%),U2OS; [4],15%
same,Population Membrane Permeable-Phenotype (%),U2OS; [4],18%
same,Population Mitochondria Different-Phenotype (%),U2OS; [4],34%
same,Population Mitotic Cells (%),U2OS; [4],75%
same,Population Normal (%),U2OS; [4],84%
same,Population Pyknosed Nuclei (%),U2OS; [4],4%
same,Population Tubulin-Different-Phenotype (%),U2OS; [4],34%
same,Total Cell Count,U2OS; [4],114
same,Population Apoptotic (%),U2OS; [5],40%
same,Population Fragmented Nuclei (%),U2OS; [5],2%
same,Population Healthy Nuclei (%),U2OS; [5],90%
same,Population Hoechst High Intensity Objects (%),U2OS; [5],2%
same,Population Membrane Permeable-Phenotype (%),U2OS; [5],7%
same,Population Mitochondria Different-Phenotype (%),U2OS; [5],16%
same,Population Mitotic Cells (%),U2OS; [5],60%
same,Population Normal (%),U2OS; [5],97%
same,Population Tubulin-Different-Phenotype (%),U2OS; [5],19%
same,Total Cell Count,U2OS; [5],223
same,Population Apoptotic (%),U2OS; [6],25%
same,Population Fragmented Nuclei (%),U2OS; [6],4%
same,Population Healthy Nuclei (%),U2OS; [6],88%
same,Population Hoechst High Intensity Objects (%),U2OS; [6],3%
same,Population Membrane Permeable-Phenotype (%),U2OS; [6],9%
same,Population Mitochondria Different-Phenotype (%),U2OS; [6],24%
same,Population Mitotic Cells (%),U2OS; [6],75%
same,Population Normal (%),U2OS; [6],96%
same,Population Pyknosed Nuclei (%),U2OS; [6],6%
same,Population Tubulin-Different-Phenotype (%),U2OS; [6],22%
same,Total Cell Count,U2OS; [6],181
same,Population Apoptotic (%),U2OS; [7],45%
same,Population Fragmented Nuclei (%),U2OS; [7],5%
same,Population Healthy Nuclei (%),U2OS; [7],90%
same,Population Hoechst High Intensity Objects (%),U2OS; [7],1%
same,Population Membrane Permeable-Phenotype (%),U2OS; [7],5%
same,Population Mitochondria Different-Phenotype (%),U2OS; [7],14%
same,Population Mitotic Cells (%),U2OS; [7],54%
same,Population Normal (%),U2OS; [7],98%
same,Population Pyknosed Nuclei (%),U2OS; [7],3%
same,Total Cell Count,U2OS; [7],282
same,Population Apoptotic (%),U2OS; [8],0%
same,Population Fragmented Nuclei (%),U2OS; [8],4%
same,Population Healthy Nuclei (%),U2OS; [8],91%
same,Population Hoechst High Intensity Objects (%),U2OS; [8],9%
same,Population Membrane Permeable-Phenotype (%),U2OS; [8],11%
same,Population Mitochondria Different-Phenotype (%),U2OS; [8],33%
same,Population Mitotic Cells (%),U2OS; [8],100%
same,Population Normal (%),U2OS; [8],90%
same,Population Pyknosed Nuclei (%),U2OS; [8],4%
same,Population Tubulin-Different-Phenotype (%),U2OS; [8],33%
same,Total Cell Count,U2OS; [8],137
same,Growth Rate,Fibroblast; [9],0
same,Growth Rate,Fibroblast; [10],0
same,Growth Rate,"Fibroblast; 12 h, replicate number 2, timepoint 12 hours",1
same,Growth Rate,Fibroblast; [11],0
same,Growth Rate,"Fibroblast; 18 h, replicate number 2, timepoint 18 hours",1
same,Growth Rate,Fibroblast; [12],0
same,Growth Rate,"Fibroblast; 24 h, replicate number 2, timepoint 24 hours",1
